Results reported in ChEMBL document CHEMBL1649119, “Daptomycin pharmacokinetics in adult oncology patients with neutropenic fever” (Antimicrob Agents Chemother, 2009).
Converted amounts (≈) assume the structure as drawn.

How the values were obtained:
[1] = Unbound fraction in healthy human plasma at 4 mg/kg, iv administered as 30 mins infusion every 24 hrs measured on day 7; format: ADME, organism-based; parameters: dose 4 mg/kg, route intravenous
[2] = Cmax in healthy human subjects at 12 mg/kg, iv administered as 30 mins infusion every 24 hrs measured on day 1; format: ADME, organism-based; parameters: dose 12 mg/kg, route intravenous; settings: in vivo
[3] = AUC (0 to infinity) in healthy human subjects at 10 mg/kg, iv administered as 30 mins infusion every 24 hrs measured on day 1; format: ADME, organism-based; parameters: time infinity, dose 10 mg/kg, route intravenous; settings: plasma
[4] = AUC (0 to infinity) in nonobese adult human at 4 mg/kg, iv administered as single dose 30 mins infusion; format: ADME, organism-based; parameters: time infinity, dose 4 mg/kg, route intravenous; settings: plasma
[5] = AUC (0 to infinity) in healthy human subjects at 10 mg/kg, iv administered as 30 mins infusion every 24 hrs measured on day 14; format: ADME, organism-based; parameters: time infinity, dose 10 mg/kg, route intravenous; settings: plasma
[6] = Clearance in healthy human subjects at 12 mg/kg, iv administered as 30 mins infusion every 24 hrs measured on day 1; format: ADME, organism-based; parameters: dose 12 mg/kg, route intravenous; settings: in vivo
[7] = Unbound fraction in healthy human plasma at 4 mg/kg, iv administered as 30 mins infusion every 24 hrs measured on day 1; format: ADME, organism-based; parameters: dose 4 mg/kg, route intravenous
Staphylococcus = test: Antimicrobial activity against Staphylococcus; format: functional
[8] = AUC (0 to infinity) in healthy human subjects at 10 mg/kg, iv administered as 30 mins infusion every 24 hrs measured on day 4; format: ADME, organism-based; parameters: time infinity, dose 10 mg/kg, route intravenous; settings: plasma
[9] = Half life in young healthy human at 4 mg/kg, iv administered as single dose 30 mins infusion; format: ADME, organism-based; parameters: dose 4 mg/kg, route intravenous; settings: in vivo
[10] = Renal clearance in adult human with hepatic impairment at 6 mg/kg, iv administered as single dose 30 mins infusion; format: ADME, organism-based, Kidney; parameters: dose 6 mg/kg, route intravenous; settings: in vivo, read-out: CL_renal (converted)
Enterococcus = test: Antimicrobial activity against Enterococcus; format: functional
[11] = Apparent volume of distribution during terminal phase in healthy human subjects at 12 mg/kg, iv administered as 30 mins infusion every 24 hrs measured on day 1; format: ADME, organism-based; parameters: dose 12 mg/kg, route intravenous; settings: in vivo
Homo sapiens [12] = test: Unbound clearance in healthy human at 4 mg/kg, iv administered as 30 mins infusion every 24 hrs measured on day 1; format: ADME, organism-based; parameters: dose 4 mg/kg, route intravenous; settings: in vivo
[13] = Half life in healthy human subjects at 12 mg/kg, iv administered as 30 mins infusion every 24 hrs measured on day 1; format: ADME, organism-based; parameters: dose 12 mg/kg, route intravenous; settings: in vivo
Homo sapiens [14] = test: Unbound clearance in healthy human at 8 mg/kg, iv administered as 30 mins infusion every 24 hrs measured on day 14; format: ADME, organism-based; parameters: dose 8 mg/kg, route intravenous; settings: in vivo
[15] = Clearance in healthy human subjects at 6 mg/kg, iv administered as 30 mins infusion every 24 hrs measured on day 1; format: ADME, organism-based; parameters: dose 6 mg/kg, route intravenous; settings: in vivo
Homo sapiens [16] = test: Volume of distribution at steady state in healthy human at 4 mg/kg, iv administered as single dose 30 mins infusion; format: ADME, organism-based; parameters: dose 4 mg/kg, route intravenous; settings: in vivo, 0.5 h
[17] = AUC (0 to infinity) in morbidly obese adult human at 4 mg/kg, iv administered as single dose 30 mins infusion; format: ADME, organism-based; parameters: time infinity, dose 4 mg/kg, route intravenous; settings: plasma
[18] = Plasma protein binding in human after 0.5 hrs; format: ADME, cell-free; settings: read-out: PPB (converted)
How it was run: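 Neutropenic-fever oncology patients received 6 mg/kg IV daptomycin; serum was drawn 0.5, 2 and 8 h after the end of infusion. Free drug was obtained by ultrafiltration (30,000-MW cutoff) and quantified by HPLC against a saline-matrix curve of 0.25–100 μg/ml, with total plasma drug also measured. Percent bound was (total − free)/total × 100; results are given as mean ± SD.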

[19] = Half life in healthy human subjects at 6 mg/kg, iv administered as 30 mins infusion every 24 hrs measured on day 4; format: ADME, organism-based; parameters: dose 6 mg/kg, route intravenous; settings: in vivo
[20] = Half life in nonobese human at 4 mg/kg, iv administered as single dose 30 mins infusion; format: ADME, organism-based; parameters: dose 4 mg/kg, route intravenous; settings: in vivo
[21] = Plasma concentration in old healthy human at 4 mg/kg, iv administered as single dose 30 mins infusion measured after 24 hrs; format: ADME, organism-based; parameters: dose 4 mg/kg, route intravenous
[22] = Half life in old healthy human at 4 mg/kg, iv administered as single dose 30 mins infusion; format: ADME, organism-based; parameters: dose 4 mg/kg, route intravenous; settings: in vivo
[23] = AUC (0 to tau) in healthy human subjects at 6 mg/kg, iv administered as 30 mins infusion every 24 hrs measured on days 1-3; format: ADME, organism-based; parameters: dose 6 mg/kg, route intravenous; settings: plasma
[24] = Clearance in healthy human at 4 mg/kg, iv administered as 30 mins infusion every 24 hrs measured on day 7; format: ADME, organism-based; parameters: dose 4 mg/kg, route intravenous; settings: in vivo
[25] = Clearance in morbidly obese human at 4 mg/kg, iv administered as single dose 30 mins infusion; format: ADME, organism-based; parameters: dose 4 mg/kg, route intravenous; settings: in vivo
[26] = Cmax in cancer patient with neutropenic fever at 6 mg/kg, iv administered as 30 mins infusion every 24 hrs; format: ADME, organism-based; parameters: dose 6 mg/kg, route intravenous; settings: human, in vivo
How it was run: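 First 6 mg/kg dose given over 30 min IV (q24h) to 29 neutropenic febrile adult cancer patients. Serial plasma was taken predose, at end of infusion, and at 0.5–24 h. Total concentration was measured by validated HPLC (limit of detection 1 μg/ml). Cmax is the observed peak value, reported as mean ± SD and range.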

[27] = Volume of distribution at steady state in old healthy human at 4 mg/kg, iv administered as single dose 30 mins infusion; format: ADME, organism-based; parameters: dose 4 mg/kg, route intravenous; settings: in vivo, read-out: Vdss
[28] = Half life in healthy human at 4 mg/kg, iv administered as 30 mins infusion every 24 hrs measured on day 1; format: ADME, organism-based; parameters: dose 4 mg/kg, route intravenous; settings: in vivo
[29] = Half life in moderately obese adult human at 4 mg/kg, iv administered as single dose 30 mins infusion; format: ADME, organism-based; parameters: dose 4 mg/kg, route intravenous; settings: in vivo
[30] = Cmax in moderately obese adult human at 4 mg/kg, iv administered as single dose 30 mins infusion; format: ADME, organism-based; parameters: dose 4 mg/kg, route intravenous; settings: in vivo
[31] = AUC (0 to infinity) in healthy human subjects at 6 mg/kg, iv administered as 30 mins infusion every 24 hrs measured on day 4; format: ADME, organism-based; parameters: time infinity, dose 6 mg/kg, route intravenous; settings: plasma
[32] = Drug excretion in adult human subjects urine assessed as unchanged drug at 6 mg/kg, iv administered as single dose 30 mins infusion; format: ADME, organism-based; parameters: dose 6 mg/kg, route intravenous; settings: read-out: Drug uptake
[33] = Clearance in healthy human at 6 mg/kg, iv administered as 30 mins infusion every 24 hrs measured on day 7; format: ADME, organism-based; parameters: dose 6 mg/kg, route intravenous; settings: in vivo
[34] = Apparent volume of distribution during terminal phase in healthy human at 8 mg/kg, iv administered as 30 mins infusion every 24 hrs measured on day 1; format: ADME, organism-based; parameters: dose 8 mg/kg, route intravenous; settings: in vivo
[35] = Half life in healthy human subjects at 12 mg/kg, iv administered as 30 mins infusion every 24 hrs measured on day 4; format: ADME, organism-based; parameters: dose 12 mg/kg, route intravenous; settings: in vivo
[36] = AUC (0 to infinity) in moderately obese adult human at 4 mg/kg, iv administered as single dose 30 mins infusion; format: ADME, organism-based; parameters: time infinity, dose 4 mg/kg, route intravenous; settings: plasma
[37] = Clearance in healthy human subjects at 10 mg/kg, iv administered as 30 mins infusion every 24 hrs measured on day 14; format: ADME, organism-based; parameters: dose 10 mg/kg, route intravenous; settings: in vivo
[38] = Cmax in nonobese adult human at 4 mg/kg, iv administered as single dose 30 mins infusion; format: ADME, organism-based; parameters: dose 4 mg/kg, route intravenous; settings: in vivo
[39] = Volume of distribution at steady state in morbidly obese human at 4 mg/kg, iv administered as single dose 30 mins infusion; format: ADME, organism-based; parameters: dose 4 mg/kg, route intravenous; settings: in vivo, read-out: Vdss
[40] = Drug excretion in morbidly obese adult human urine assessed as unchanged drug at 4 mg/kg, iv administered as single dose 30 mins infusion; format: ADME, organism-based; parameters: dose 4 mg/kg, route intravenous; settings: read-out: Drug uptake
[41] = AUC (0 to infinity) in healthy human at 8 mg/kg, iv administered as 30 mins infusion every 24 hrs measured on day 7; format: ADME, organism-based; parameters: dose 8 mg/kg, route intravenous, time infinity; settings: plasma
[42] = Half life in adult human subjects at 6 mg/kg, iv administered as single dose 30 mins infusion; format: ADME, organism-based; parameters: dose 6 mg/kg, route intravenous; settings: in vivo

`CCCCCCCCCC(=O)N[C@@H](Cc1c[nH]c2ccccc12)C(=O)N[C@H](CC(N)=O)C(=O)N[C@@H](CC(=O)O)C(=O)N[C@@H]1C(=O)NCC(=O)N[C@@H](CCCN)C(=O)N[C@@H](CC(=O)O)C(=O)N[C@H](C)C(=O)N[C@@H](CC(=O)O)C(=O)NCC(=O)N[C@H](CO)C(=O)N[C@@H]([C@H](C)CC(=O)O)C(=O)N[C@@H](CC(=O)c2ccccc2N)C(=O)O[C@@H]1C` gave a fraction unbound at 7 day [1] of 0.08, a Cmax [2] of 165000 ng/mL and an AUC(0-inf) [3] of 1010 µg·h/mL. For the same compound, the AUC(0-inf) [4] was 322 µg·h/mL, the AUC(0-inf) [5] was 1080 µg·h/mL and the clearance [6] was 0.167 mL/min/kg. It also gave a fraction unbound at 1 day [7] of 0.08, an MIC90 (Staphylococcus) of under 1 µg/mL and an AUC(0-inf) [8] of 1040 µg·h/mL. It also gave a half-life [9] of 6.79 h, a CL renal at 0.5 h [10] of 0.0608 mL/min/kg and an MIC90 (Enterococcus) of 2 µg/mL (≈ 1.23 µM). It also gave a Vd [11] of 0.111 L/kg, a CL (Homo sapiens [12]) of 1.41 mL/min/kg and a half-life [13] of 7.8 h. The CL (Homo sapiens [14]) was 0.745 mL/min/kg, the clearance [15] was 0.165 mL/min/kg and the Vdss (Homo sapiens [16]) was 6057 mL. For the same compound, the AUC(0-inf) [17] was 548 µg·h/mL, the fraction unbound at 0.5 h [18] was 0.058 and the half-life [19] was 7.9 h. The half-life [20] was 8.04 h, the concentration at 24 h [21] was 6380 ng/mL and the half-life [22] was 11.8 h. For the same compound, the AUC tau [23] was 645 µg·h/mL, the clearance [24] was 0.138 mL/min/kg and the clearance [25] was 0.118 mL/min/kg. It also gave a Cmax [26] of 48900 ng/mL, a Vd [27] of 0.15 L/kg and a half-life [28] of 7.4 h. For the same compound, the half-life [29] was 7.34 h, the Cmax [30] was 57800 ng/mL and the AUC(0-inf) [31] was 632 µg·h/mL. It also gave a dose excreted at 0.5 h [32] of 39.8%, a clearance [33] of 0.135 mL/min/kg and a Vd [34] of 0.099 L/kg. For the same compound, the half-life [35] was 7.7 h, the AUC(0-inf) [36] was 421 µg·h/mL and the clearance [37] was 0.125 mL/min/kg. For the same compound, the Cmax [38] was 46300 ng/mL, the Vd [39] was 0.09 L/kg and the dose excreted at 0.5 h [40] was 42.7%. The AUC(0-inf) [41] was 1130 µg·h/mL and the half-life [42] was 9.44 h.
